ChEMBL document CHEMBL1667806, “Synthesis and evaluation of anti-tubercular activity of new dithiocarbamate sugar derivatives” (2011)
Values after ≈ are worked out from the molar mass of the structure shown.

What was measured:
[1] = test system: Mycobacterium tuberculosis; assay: Antimycobacterial activity against Mycobacterium tuberculosis H37Rv; assay type: functional
[2] = microbe, parasite or virus in culture; assay type: functional, Mycobacterium bovis BCG str. Tokyo 172; conditions: Mycobacterium tuberculosis variant bovis BCG
[3] = test system: Mycolicibacterium smegmatis; assay: microbe, parasite or virus in culture; assay type: functional; conditions: JATA 64.01
[4] = microbe, parasite or virus in culture; assay type: functional, Mycobacterium avium subsp. hominissuis; conditions: Mycobacterium avium, 104
Mycobacterium avium = assay: microbe, parasite or virus in culture; assay type: functional, Mycobacterium avium subsp. avium ATCC 25291; conditions: ATCC 2529
Staphylococcus aureus [5] = assay: Antimicrobial activity against Staphylococcus aureus; assay type: functional
Staphylococcus aureus [6] = assay: microbe, parasite or virus in culture; assay type: functional; conditions: 873
Escherichia coli [7] = assay: Antimicrobial activity against Escherichia coli DH5alpha; assay type: functional; conditions: DH5[alpha]
Staphylococcus aureus [8] = assay: Antimicrobial activity against drug-sensitive Staphylococcus aureus 209PJC-1; assay type: functional
Staphylococcus aureus [9] = assay: Antimicrobial activity against drug-sensitive Staphylococcus aureus RN4220; assay type: functional
Staphylococcus aureus [10] = assay: Antimicrobial activity against methicillin-resistant Staphylococcus aureus MF490; assay type: functional
Enterococcus faecalis [11] = assay: Antimicrobial activity against AGs-resistant Enterococcus faecalis ATCC 19433; assay type: functional
Enterococcus faecalis [12] = assay: Antimicrobial activity against AGs-resistant Enterococcus faecalis ATCC 19434; assay type: functional
Escherichia coli [13] = assay: Antimicrobial activity against drug-sensitive Escherichia coli JM109; assay type: functional
Klebsiella pneumoniae = assay: Antibacterial activity against […] Klebsiella pneumoniae ATCC BAA-1705; assay type: functional
Pseudomonas aeruginosa = assay: Antibacterial activity against drug-sensitive Pseudomonas aeruginosa PAO1; assay type: functional
[14] = test system: Mycobacterium tuberculosis; assay: Antimycobacterial activity against drug-sensitive Mycobacterium tuberculosis isolate 1; assay type: functional
[15] = test system: Mycobacterium tuberculosis; assay: Antimycobacterial activity against drug-sensitive Mycobacterium tuberculosis isolate 2; assay type: functional
How it was run: (§1)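 MIC by broth dilution in Middlebrook 7H9 broth supplemented with albumin, dextrose and catalase.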

[16] = test system: Mycobacterium tuberculosis; assay: Antimycobacterial activity against drug-sensitive Mycobacterium tuberculosis isolate 3; assay type: functional; how it was run: as §1
[17] = test system: Mycobacterium tuberculosis; assay: Antimycobacterial activity against drug-sensitive Mycobacterium tuberculosis isolate 4; assay type: functional; how it was run: as §1
[18] = test system: Mycobacterium tuberculosis; assay: Antimycobacterial activity against drug-sensitive Mycobacterium tuberculosis isolate 5; assay type: functional; how it was run: as §1
[19] = test system: Mycobacterium tuberculosis; assay: Antimycobacterial activity against drug-sensitive Mycobacterium tuberculosis isolate 6; assay type: functional; how it was run: as §1
[20] = test system: Mycobacterium tuberculosis; assay: Antimycobacterial activity against drug-sensitive Mycobacterium tuberculosis isolate 7; assay type: functional; how it was run: as §1
[21] = test system: Mycobacterium tuberculosis; assay: Antimycobacterial activity against drug-sensitive Mycobacterium tuberculosis isolate 8; assay type: functional; how it was run: as §1
[22] = test system: Mycobacterium tuberculosis; assay: Antimycobacterial activity against drug-sensitive Mycobacterium tuberculosis isolate 9; assay type: functional; how it was run: as §1
[23] = test system: Mycobacterium tuberculosis; assay: Antimycobacterial activity against drug-sensitive Mycobacterium tuberculosis isolate 10; assay type: functional; how it was run: as §1
[24] = test system: Mycobacterium tuberculosis; assay: Antimycobacterial activity against drug-sensitive Mycobacterium tuberculosis isolate 11; assay type: functional; how it was run: as §1
[25] = test system: Mycobacterium tuberculosis; assay: Antimycobacterial activity against drug-sensitive Mycobacterium tuberculosis isolate 12; assay type: functional; how it was run: as §1
[26] = test system: Mycobacterium tuberculosis; assay: Antimycobacterial activity against drug-sensitive Mycobacterium tuberculosis isolate 13; assay type: functional; how it was run: as §1
[27] = test system: Mycobacterium tuberculosis; assay: Antimycobacterial activity against drug-sensitive Mycobacterium tuberculosis isolate 14; assay type: functional; how it was run: as §1
[28] = test system: Mycobacterium tuberculosis; assay: Antimycobacterial activity against drug-sensitive Mycobacterium tuberculosis isolate 15; assay type: functional; how it was run: as §1
[29] = test system: Mycobacterium tuberculosis; assay: Antimycobacterial activity against drug-sensitive Mycobacterium tuberculosis isolate 16; assay type: functional; how it was run: as §1
[30] = test system: Mycobacterium tuberculosis; assay: Antimycobacterial activity against drug-sensitive Mycobacterium tuberculosis isolate 17; assay type: functional; how it was run: as §1
[31] = test system: Mycobacterium tuberculosis; assay: Antimycobacterial activity against drug-sensitive Mycobacterium tuberculosis isolate 18; assay type: functional; how it was run: as §1
[32] = test system: Mycobacterium tuberculosis; assay: Antimycobacterial activity against drug-sensitive Mycobacterium tuberculosis isolate 19; assay type: functional; how it was run: as §1
[33] = test system: Mycobacterium tuberculosis; assay: Antimycobacterial activity against drug-sensitive Mycobacterium tuberculosis isolate 20; assay type: functional; how it was run: as §1

CCN(CC)C(=S)[S-].[Na+] [DITIOCARB SODIUM]
MIC [1]: 3.13 µg/mL
MIC [2]: 3.13 µg/mL
MIC [3]: > 100 µg/mL

CC[C@@H](CO)NCCN[C@@H](CC)CO [ETHAMBUTOL]
MIC [1]: 2.5 µg/mL (≈ 12.2 µM)
MIC [2]: 1.5 µg/mL (≈ 7.34 µM)
MIC [4]: 1.6 µg/mL (≈ 7.83 µM)
MIC (Mycobacterium avium): 1.6 µg/mL (≈ 7.83 µM)
MIC (Staphylococcus aureus [5]): > 100 µg/mL
MIC (Staphylococcus aureus [6]): > 100 µg/mL
MIC (Escherichia coli [7]): > 100 µg/mL

C[C@@H](O)[C@H]1C(=O)N2C(C(=O)O)=C(SCCNC=N)C[C@H]12 [IMIPENEM ANHYDROUS]
MIC [1]: 3.13 µg/mL (≈ 10.5 µM)
MIC [2]: 3.13 µg/mL (≈ 10.5 µM)
MIC (Staphylococcus aureus [5]): 0.1 µg/mL (≈ 0.334 µM)
MIC (Staphylococcus aureus [6]): 0.1 µg/mL (≈ 0.334 µM)
MIC (Escherichia coli [7]): 0.1 µg/mL (≈ 0.334 µM)

NNC(=O)c1ccncc1 [ISONIAZID]
MIC [1]: 0.04 µg/mL (≈ 0.292 µM)
MIC [2]: 0.04 µg/mL (≈ 0.292 µM)
MIC [4]: 1.56 µg/mL (≈ 11.4 µM)
MIC (Mycobacterium avium): 3.13 µg/mL (≈ 22.8 µM)
MIC (Staphylococcus aureus [5]): > 100 µg/mL
MIC (Staphylococcus aureus [6]): > 100 µg/mL
MIC (Escherichia coli [7]): > 100 µg/mL

NC[C@H]1O[C@H](O[C@H]2[C@H](O)[C@@H](O[C@H]3O[C@H](CO)[C@@H](O)[C@H](N)[C@H]3O)[C@H](N)C[C@@H]2N)[C@H](O)[C@@H](O)[C@@H]1O [KANAMYCIN]
MIC [1]: 1.56 µg/mL (≈ 3.22 µM)
MIC [2]: 0.3 µg/mL (≈ 0.619 µM)
MIC [4]: 3.13 µg/mL (≈ 6.46 µM)
MIC (Mycobacterium avium): 3.13 µg/mL (≈ 6.46 µM)
MIC (Staphylococcus aureus [5]): 12.5 µg/mL (≈ 25.8 µM)
MIC (Staphylococcus aureus [6]): > 100 µg/mL
MIC (Escherichia coli [7]): 12.5 µg/mL (≈ 25.8 µM)

CC(=O)N[C@@H]1[C@@H](O)[C@H](O)[C@@H](CO)O[C@H]1O [N-ACETYLGLUCOSAMINE]
MIC [1]: > 100 µg/mL
MIC [2]: > 100 µg/mL
MIC [4]: > 100 µg/mL
MIC (Mycobacterium avium): > 100 µg/mL
MIC (Staphylococcus aureus [5]): > 100 µg/mL
MIC (Staphylococcus aureus [6]): > 100 µg/mL
MIC (Escherichia coli [7]): > 100 µg/mL

CC1(C)S[C@@H]2[C@H](NC(=O)Cc3ccccc3)C(=O)N2[C@H]1C(=O)O [PENICILLIN G]
MIC [1]: 500 µg/mL (≈ 1500 µM)
MIC [2]: 500 µg/mL (≈ 1500 µM)
MIC (Staphylococcus aureus [5]): 31.3 µg/mL (≈ 93.6 µM)
MIC (Staphylococcus aureus [6]): > 500 µg/mL
MIC (Escherichia coli [7]): 25 µg/mL (≈ 74.8 µM)

N.S=C(S)N1CCCC1 [PYRROLIDINE DITHIOCARBAMIC ACID, AMMONIUM SALT]
MIC [1]: 0.2 µg/mL
MIC [2]: 0.4 µg/mL
MIC [3]: > 100 µg/mL
MIC [4]: 3.13 µg/mL
MIC (Mycobacterium avium): 3.13 µg/mL
MIC (Staphylococcus aureus [5]): 12.5 µg/mL
MIC (Staphylococcus aureus [6]): 12.5 µg/mL
MIC (Escherichia coli [7]): 12.5 µg/mL
MIC (Staphylococcus aureus [8]): 8 µg/mL
MIC (Staphylococcus aureus [9]): 8 µg/mL
MIC (Staphylococcus aureus [10]): 8 µg/mL
MIC (Enterococcus faecalis [11]): 32 µg/mL
MIC (Enterococcus faecalis [12]): 32 µg/mL
MIC (Escherichia coli [13]): > 32 µg/mL
MIC (Klebsiella pneumoniae): > 32 µg/mL
MIC (Pseudomonas aeruginosa): > 32 µg/mL
MIC [14]: 0.2 µg/mL
MIC [15]: 0.2 µg/mL
MIC [16]: 0.2 µg/mL
MIC [17]: 0.2 µg/mL
MIC [18]: 0.2 µg/mL
MIC [19]: 0.2 µg/mL
MIC [20]: 0.4 µg/mL
MIC [21]: 0.4 µg/mL
MIC [22]: 0.2 µg/mL
MIC [23]: 0.2 µg/mL
MIC [24]: 0.2 µg/mL
MIC [25]: 0.2 µg/mL
MIC [26]: 0.4 µg/mL
MIC [27]: 0.2 µg/mL
MIC [28]: 0.2 µg/mL
MIC [29]: 0.2 µg/mL
MIC [30]: 0.2 µg/mL
MIC [31]: 0.2 µg/mL
MIC [32]: 0.4 µg/mL
MIC [33]: 0.4 µg/mL

CO[C@H]1/C=C/O[C@@]2(C)Oc3c(C)c(O)c4c(O)c(c(/C=N/N5CCN(C)CC5)c(O)c4c3C2=O)NC(=O)/C(C)=C\C=C\[C@H](C)[C@H](O)[C@@H](C)[C@@H](O)[C@@H](C)[C@H](OC(C)=O)[C@@H]1C [RIFAMPIN]
MIC [1]: 0.004 µg/mL (≈ 0.00486 µM)
MIC [2]: 0.004 µg/mL (≈ 0.00486 µM)
MIC [4]: 0.25 µg/mL (≈ 0.304 µM)
MIC (Mycobacterium avium): < 0.05 µg/mL
MIC (Staphylococcus aureus [5]): 0.002 µg/mL (≈ 0.00243 µM)
MIC (Staphylococcus aureus [6]): 0.004 µg/mL (≈ 0.00486 µM)
MIC (Escherichia coli [7]): 50 µg/mL (≈ 60.8 µM)

CN(C)C(=S)[S-].[Na+] [SODIUM DIMETHYLCARBAMODITHIOATE]
MIC [1]: 1.56 µg/mL
MIC [2]: 1.56 µg/mL
MIC [3]: > 100 µg/mL
MIC [4]: > 100 µg/mL
MIC (Mycobacterium avium): > 100 µg/mL
MIC (Staphylococcus aureus [5]): > 100 µg/mL
MIC (Staphylococcus aureus [6]): > 100 µg/mL
MIC (Escherichia coli [7]): > 100 µg/mL

CN[C@@H]1[C@H](O[C@H]2[C@H](O[C@H]3[C@H](O)[C@@H](O)[C@H](N=C(N)N)[C@@H](O)[C@@H]3N=C(N)N)O[C@@H](C)[C@]2(O)C=O)O[C@@H](CO)[C@H](O)[C@H]1O [STREPTOMYCIN]
MIC [1]: 0.39 µg/mL (≈ 0.671 µM)
MIC [2]: 0.2 µg/mL (≈ 0.344 µM)
MIC [4]: 1.56 µg/mL (≈ 2.68 µM)
MIC (Mycobacterium avium): 3.13 µg/mL (≈ 5.38 µM)
MIC (Staphylococcus aureus [5]): 50 µg/mL (≈ 86 µM)
MIC (Staphylococcus aureus [6]): > 100 µg/mL
MIC (Escherichia coli [7]): 50 µg/mL (≈ 86 µM)
